ChEMBL document CHEMBL2417530, “Coumarin derivatives protect against ischemic brain injury in rats” (Eur J Med Chem, 2013)

Tested on: PC-12
Assay: Neuroprotective activity in rat PC12 cells assessed as attenuation of oxygen-glucose deprivation-induced cellular damage at 10 uM by MTT assay relative to control
Assay type: functional
Details: not given
How it was run: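 PC12 cells were seeded at 5×10^3/well for 24 h. OGD insult was low-glucose medium plus 5 mM sodium dithionite for 24 h, given together with 10 µM compound. MTT (5 mg/mL) was added for 4 h and absorbance read at 570 nm. Viability was expressed as % of full-medium control; n = 3.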

Structure (SMILES)	Activity [%]
Cc1c(N2CCN(C)CC2)c(=O)oc2cc(O)cc(OCCNC(=O)OC(C)(C)C)c12	23.4
Cc1c(N2CCN(Cc3cc4c(cc3Cl)OCO4)CC2)c(=O)oc2cc(O)cc(O)c12	44.6
Cc1c(N2CCN(C)CC2)c(=O)oc2cc(O)cc(OCCN)c12	49.2
Cc1c(N2CCN(C)CC2)c(=O)oc2cc(O)cc(OCCCCl)c12	36.3
CCCCCCCNC(=O)N1CCN(c2c(C)c3c(O)cc(O)cc3oc2=O)CC1	43.4
CC(=O)Nc1ccc(S(=O)(=O)N2CCN(c3c(C)c4c(O)cc(O)cc4oc3=O)CC2)cc1	44.5
Cc1c(N2CCN(C)CC2)c(=O)oc2cc3c(cc12)OCO3	47.9
Cc1ccc(COc2cc(O)cc3oc(=O)c(N4CCN(C)CC4)c(C)c23)c(C)c1	27.3
Cc1c(N2CCN(S(=O)(=O)c3ccccc3)CC2)c(=O)oc2cc(O)cc(O)c12	49.7
Cc1c(N2CCN(C(=O)CCl)CC2)c(=O)oc2cc(O)cc(O)c12	48.1
Cc1c(N2CCN(C)CC2)c(=O)oc2cc(OCCN3CCCCC3)ccc12	45.3
COc1cc(OC)c2c(C)c(N3CCN(C)CC3)c(=O)oc2c1	49.6
Cc1c(CCN2CCN(C)CC2)c(=O)oc2cc(O)cc(O)c12	45.9
Cc1c(N2CCN(C)CC2)c(=O)oc2cc(N(C)C)ccc12	45.8
Cc1c(N2CCN(C(=O)Nc3ccc(C(C)C)cc3)CC2)c(=O)oc2cc(O)cc(O)c12	46.3
CCCCCCCCOc1cc(O)cc2oc(=O)c(N3CCN(C)CC3)c(C)c12	15.6
COc1cc(O)c2c(C)c(N3CCN(C)CC3)c(=O)oc2c1	46.1
COc1ccccc1N1CCN(c2c(C)c3c(O)cc(O)cc3oc2=O)CC1	46.8

Structure (SMILES)	Activity [%]
Cc1c(N2CCN(C)CC2)c(=O)oc2cc(O)cc(OC3CCN(C(=O)OC(C)(C)C)CC3)c12	51.5
CCC1CCC(Oc2ccc3c(C)c(N4CCN(C)CC4)c(=O)oc3c2)CC1 (configuration not stated)	49.2
CC(=O)N1CCN(c2c(C)c3c(O)cc(O)cc3oc2=O)CC1	48.4
Cc1c(N2CCN(C(=S)Nc3cccc(F)c3)CC2)c(=O)oc2cc(O)cc(O)c12	48.8
Cc1c(N2CCN(C(=O)c3ccccc3)CC2)c(=O)oc2cc(O)cc(O)c12	44.6
Cc1c(CC(=O)N2CCN(C)CC2)c(=O)oc2cc(O)cc(O)c12	46.7
Cc1c(N2CCN(C(=O)Nc3ccc(OC(F)(F)F)cc3)CC2)c(=O)oc2cc(O)cc(O)c12	48.7
Cc1c(N2CCN(C)CC2)c(=O)oc2cc(O)cc(OCC3CC3)c12	37.7
Cc1c(N2CCN(C)CC2)c(=O)oc2cc(O)cc(OCc3nccs3)c12	54.7
Cc1c(N2CCN(C)CC2)c(=O)oc2cc(OCCN3CCOCC3)ccc12	49.3
Cc1c(N2CCN(C)CC2)c(=O)oc2cc(O)cc(OCCCN)c12	40.5
CC(=O)Oc1cc(OC(C)=O)c2c(C)c(N3CCN(C)CC3)c(=O)oc2c1	46.6
Cc1c(N2CCN(C)CC2)c(=O)oc2cc(O)cc(OC3CCOC3)c12 (configuration not stated)	52
Cc1c(N2CCN(C)CC2)c(=O)oc2cc(OCCc3cccs3)ccc12	43.7
COc1ccc(COc2ccc3c(C)c(N4CCN(C)CC4)c(=O)oc3c2)cc1	44.2
Cc1ccc(S(=O)(=O)NCCOc2cc(O)cc3oc(=O)c(N4CCN(C)CC4)c(C)c23)cc1	45.1
Cc1c(N2CCN(C(=O)/C=C/c3ccccc3)CC2)c(=O)oc2cc(O)cc(O)c12	45.9
Cc1c(N2CCN(C)CC2)c(=O)oc2cc(O)cc(OCCNS(C)(=O)=O)c12	40.3

Tested on: not listed separately
Assay: Cytotoxicity against rat PC12 cells assessed as cell proliferation at 10 uM by MTT assay relative to control
Assay type: cell-based, PC-12
Details: read-out: Activity
How it was run: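 PC12 cells were grown in DMEM with 5% FBS, 5% horse serum and 2 mM glutamine at 37 °C, 5% CO2. They were seeded at 5×10^3 cells/well for 24 h, then exposed to 10 µM compound in full medium. Viability was read by MTT (5 mg/mL, 4 h) at 570 nm as % of control absorbance; n = 3.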

Structure (SMILES)	viability at 10 µM [%]
Cc1c(N2CCN(C)CC2)c(=O)oc2cc(O)cc(OCCNC(=O)OC(C)(C)C)c12	132
Cc1c(N2CCN(Cc3cc4c(cc3Cl)OCO4)CC2)c(=O)oc2cc(O)cc(O)c12	97.2
Cc1c(N2CCN(C)CC2)c(=O)oc2cc(O)cc(OCCN)c12	104
Cc1c(N2CCN(C)CC2)c(=O)oc2cc(O)cc(OCCCCl)c12	197
CCCCCCCNC(=O)N1CCN(c2c(C)c3c(O)cc(O)cc3oc2=O)CC1	99.3
CC(=O)Nc1ccc(S(=O)(=O)N2CCN(c3c(C)c4c(O)cc(O)cc4oc3=O)CC2)cc1	98.1
Cc1c(N2CCN(C)CC2)c(=O)oc2cc3c(cc12)OCO3	101
Cc1ccc(COc2cc(O)cc3oc(=O)c(N4CCN(C)CC4)c(C)c23)c(C)c1	51.6
Cc1c(N2CCN(S(=O)(=O)c3ccccc3)CC2)c(=O)oc2cc(O)cc(O)c12	97.4
Cc1c(N2CCN(C(=O)CCl)CC2)c(=O)oc2cc(O)cc(O)c12	97.4
Cc1c(N2CCN(C)CC2)c(=O)oc2cc(OCCN3CCCCC3)ccc12	95.4
COc1cc(OC)c2c(C)c(N3CCN(C)CC3)c(=O)oc2c1	100
Cc1c(CCN2CCN(C)CC2)c(=O)oc2cc(O)cc(O)c12	102
Cc1c(N2CCN(C)CC2)c(=O)oc2cc(N(C)C)ccc12	97.8
Cc1c(N2CCN(C(=O)Nc3ccc(C(C)C)cc3)CC2)c(=O)oc2cc(O)cc(O)c12	97.3
CCCCCCCCOc1cc(O)cc2oc(=O)c(N3CCN(C)CC3)c(C)c12	59.4
COc1cc(O)c2c(C)c(N3CCN(C)CC3)c(=O)oc2c1	99.8
COc1ccccc1N1CCN(c2c(C)c3c(O)cc(O)cc3oc2=O)CC1	102

Structure (SMILES)	viability at 10 µM [%]
Cc1c(N2CCN(C)CC2)c(=O)oc2cc(O)cc(OC3CCN(C(=O)OC(C)(C)C)CC3)c12	137
CCC1CCC(Oc2ccc3c(C)c(N4CCN(C)CC4)c(=O)oc3c2)CC1 (configuration not stated)	101
CC(=O)N1CCN(c2c(C)c3c(O)cc(O)cc3oc2=O)CC1	98.1
Cc1c(N2CCN(C(=S)Nc3cccc(F)c3)CC2)c(=O)oc2cc(O)cc(O)c12	101
Cc1c(N2CCN(C(=O)c3ccccc3)CC2)c(=O)oc2cc(O)cc(O)c12	100
Cc1c(CC(=O)N2CCN(C)CC2)c(=O)oc2cc(O)cc(O)c12	97.7
Cc1c(N2CCN(C(=O)Nc3ccc(OC(F)(F)F)cc3)CC2)c(=O)oc2cc(O)cc(O)c12	99.5
Cc1c(N2CCN(C)CC2)c(=O)oc2cc(O)cc(OCC3CC3)c12	184
Cc1c(N2CCN(C)CC2)c(=O)oc2cc(O)cc(OCc3nccs3)c12	108
Cc1c(N2CCN(C)CC2)c(=O)oc2cc(OCCN3CCOCC3)ccc12	101
Cc1c(N2CCN(C)CC2)c(=O)oc2cc(O)cc(OCCCN)c12	107
CC(=O)Oc1cc(OC(C)=O)c2c(C)c(N3CCN(C)CC3)c(=O)oc2c1	102
Cc1c(N2CCN(C)CC2)c(=O)oc2cc(O)cc(OC3CCOC3)c12 (configuration not stated)	107
Cc1c(N2CCN(C)CC2)c(=O)oc2cc(OCCc3cccs3)ccc12	110
COc1ccc(COc2ccc3c(C)c(N4CCN(C)CC4)c(=O)oc3c2)cc1	136
Cc1ccc(S(=O)(=O)NCCOc2cc(O)cc3oc(=O)c(N4CCN(C)CC4)c(C)c23)cc1	140
Cc1c(N2CCN(C(=O)/C=C/c3ccccc3)CC2)c(=O)oc2cc(O)cc(O)c12	104
Cc1c(N2CCN(C)CC2)c(=O)oc2cc(O)cc(OCCNS(C)(=O)=O)c12	103
